Source: ChEMBL document CHEMBL1122632, “Synthesis and antitumor activity of cis-dichloroplatinum (II)-N-aminated nucleoside complexes” (J Med Chem, 1984)
pIC50: −log10 of the molar value. Values joined by “and” are separate entries in the source; they are usually repeats but may differ in a detail not shown here. Equal values may be shown once.

Assays:
L1210 [1] = assay: In vitro inhibition of L1210 (murine leukemia) cell growth.; assay type: functional, cell-based, Mus musculus
Summary of the method: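 L1210 cells (10^5 in 1 mL) were grown in RPMI 1640 with 10% FCS and kanamycin, at 37 °C in CO2, for 48 h. Compounds were heated at 110 °C for 8 h, dissolved in medium and tested at ≥6 concentrations. Viability was scored by 0.17% Trypan blue exclusion against drug-free controls. IC50 was the concentration halving living cell number, taken from the log-probit dose-response curve.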

Mus musculus [2] = assay: Effect on kidney weight in ICR mice was determined after intraperitoneal administration on day 9; assay type: functional, organism-based
Summary of the method: (§1)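 ICR mice (25-30 weeks, 39 ± 4 g), 5-6 per group, given one ip dose of 0.043 mmol/kg, equimolar to 13 mg/kg cis-DDP. Body and kidney weights were taken on days 3, 6 and 9 and compared with untreated controls. Weights are paired, mean ± SD.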

Mus musculus [3] = assay: Blood urea nitrogen values in ICR mice after intraperitoneal administration at an equivalent molar dose of the LD50 of […](13 mg/kg) on day 6; assay type: functional, organism-based
Summary of the method: (§2)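 ICR mice (25-30 weeks, 39 ± 4 g), 5-6 per group, given one ip dose of 0.043 mmol/kg, equimolar to 13 mg/kg cis-DDP. On days 3, 6 and 9, blood was drawn from the heart under ether anesthesia and stored frozen. BUN was measured later by a modified urease indophenol method. Results are mean ± SD, mg/100 mL blood, compared with untreated controls.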

L1210 [4] = assay: Ratio of median survival time of the mice bearing L1210 cells in treated(T) vs. control(C) at a dose of 10 mg/kg x 2 days; assay type: functional, organism-based; set-up: dose 10 mg/kg; settings: Mus musculus
Summary of the method: (§3)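 (BALB/c × DBA/2)F1 mice (20 g) were implanted ip with 10^4 L1210 cells. Compounds in saline (0.2 mL) were given ip on days 1 and 5; doses above 100 mg/kg were homogenized with Nikkol (7× by weight). Activity was scored as median survival time of treated mice and expressed as T/C, the ratio of treated to control median survival time.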

L1210 [5] = assay: Ratio of median survival time of the mice bearing L1210 cells in treated(T) vs. control(C) at a dose of 900 mg/kg x 2 days; assay type: functional, organism-based; set-up: dose 900 mg/kg; settings: Mus musculus; summary of the method: as §3
Mus musculus [6] = assay: Effect on body weight in ICR mice was determined after intraperitoneal administration on day 6; assay type: functional, organism-based; summary of the method: as §1
L1210 [7] = assay: Median survival time (MST) of mice bearing L1210 cells was determined at a dose of 600 mg/kg x 2 days administered ip.; assay type: functional, organism-based; set-up: dose 600 mg/kg; settings: Mus musculus; summary of the method: as §3
L1210 [8] = assay: Median survival time (MST) of mice bearing L1210 cells was determined at a dose of 25 mg/kg x 2 days administered ip.; assay type: functional, organism-based; set-up: dose 25 mg/kg; settings: Mus musculus; summary of the method: as §3
L1210 [9] = assay: Median survival time (MST) of mice bearing L1210 cells was determined at a dose of 50 mg/kg x 2 days administered ip.; assay type: functional, organism-based; set-up: dose 50 mg/kg; settings: Mus musculus; summary of the method: as §3
L1210 [10] = assay: Median survival time (MST) of mice bearing L1210 cells was determined at a dose of 100 mg/kg x 2 days administered ip.; assay type: functional, organism-based; set-up: dose 100 mg/kg; settings: Mus musculus; summary of the method: as §3
L1210 [11] = assay: Median survival time (MST) of mice bearing L1210 cells was determined at a dose of 300 mg/kg x 2 days administered ip.; assay type: functional, organism-based; set-up: dose 300 mg/kg; settings: Mus musculus; summary of the method: as §3
Mus musculus [12] = assay: Effect on body weight in ICR mice was determined after intraperitoneal administration on day 3; assay type: functional, organism-based; summary of the method: as §1
Mus musculus [13] = assay: Blood urea nitrogen values in ICR mice after intraperitoneal administration at an equivalent molar dose of the LD50 of […](13 mg/kg) on day 9; assay type: functional, organism-based; summary of the method: as §2
Mus musculus [14] = assay: Effect on body weight in ICR mice was determined after intraperitoneal administration on day 9; assay type: functional, organism-based; summary of the method: as §1
L1210 [15] = assay: Median survival time (MST) of mice bearing L1210 cells was determined at a dose of 10 mg/kg x 2 days administered ip.; assay type: functional, organism-based; set-up: dose 10 mg/kg; settings: Mus musculus; summary of the method: as §3
L1210 [16] = assay: Ratio of median survival time of the mice bearing L1210 cells in treated(T) vs. control(C) at a dose of 300 mg/kg x 2 days; assay type: functional, organism-based; set-up: dose 300 mg/kg; settings: Mus musculus; summary of the method: as §3
L1210 [17] = assay: Ratio of median survival time of the mice bearing L1210 cells in treated(T) vs. control(C) at a dose of 600 mg/kg x 2 days; assay type: functional, organism-based; set-up: dose 600 mg/kg; settings: Mus musculus; summary of the method: as §3
L1210 [18] = assay: Median survival time (MST) of mice bearing L1210 cells was determined at a dose of 200 mg/kg x 2 days administered ip.; assay type: functional, organism-based; set-up: dose 200 mg/kg; settings: Mus musculus; summary of the method: as §3
L1210 [19] = assay: Median survival time (MST) of mice bearing L1210 cells was determined at a dose of 900 mg/kg x 2 days administered ip.; assay type: functional, organism-based; set-up: dose 900 mg/kg; settings: Mus musculus; summary of the method: as §3
Mus musculus [20] = assay: Effect on kidney weight in ICR mice was determined after intraperitoneal administration on day 6; assay type: functional, organism-based; summary of the method: as §1
L1210 [21] = assay: Ratio of median survival time of the mice bearing L1210 cells in treated(T) vs. control(C) at a dose of 50 mg/kg x 2 days; assay type: functional, organism-based; set-up: dose 50 mg/kg; settings: Mus musculus; summary of the method: as §3
L1210 [22] = assay: Ratio of median survival time of the mice bearing L1210 cells in treated(T) vs. control(C) at a dose of 200 mg/kg x 2 days; assay type: functional, organism-based; set-up: dose 200 mg/kg; settings: Mus musculus; summary of the method: as §3
Mus musculus [23] = assay: Blood urea nitrogen values in ICR mice after intraperitoneal administration at an equivalent molar dose of the LD50 of […](13 mg/kg) on day 3; assay type: functional, organism-based; summary of the method: as §2
Mus musculus [24] = assay: Effect on kidney weight in ICR mice was determined after intraperitoneal administration on day 3; assay type: functional, organism-based; summary of the method: as §1
L1210 [25] = assay: Ratio of median survival time of the mice bearing L1210 cells in treated(T) vs. control(C) at a dose of 25 mg/kg x 2 days; assay type: functional, organism-based; set-up: dose 25 mg/kg; settings: Mus musculus; summary of the method: as §3
L1210 [26] = assay: Ratio of median survival time of the mice bearing L1210 cells in treated(T) vs. control(C) at a dose of 100 mg/kg x 2 days; assay type: functional, organism-based; set-up: dose 100 mg/kg; settings: Mus musculus; summary of the method: as §3
L1210 [27] = assay: Median survival time (MST) of mice bearing L1210 cells was determined at a dose of 2 mg/kg x 2 days administered ip; Toxic.; assay type: functional, organism-based; set-up: dose 2 mg/kg; settings: Mus musculus; summary of the method: as §3
L1210 [28] = assay: Median survival time (MST) of mice bearing L1210 cells was determined at a dose of 59 mg/kg x 2 days administered ip; Toxic.; assay type: functional, organism-based; set-up: dose 59 mg/kg; settings: Mus musculus; summary of the method: as §3
L1210 [29] = assay: Median survival time (MST) of mice bearing L1210 cells was determined at a dose of 300 mg/kg x 2 days administered ip; Toxic; assay type: functional, organism-based; set-up: dose 300 mg/kg; settings: Mus musculus; summary of the method: as §3

Molecule | Kidney weight (Mus musculus [2]) | Blood urea nitrogen (Mus musculus [3]) [mg 100ml-1] | T/C (L1210 [4]) [%] | Body weight (Mus musculus [6]) | MST (L1210 [8]) [days] | MST (L1210 [9]) [days] | MST (L1210 [10]) [days] | Body weight (Mus musculus [12]) | Blood urea nitrogen (Mus musculus [13]) [mg 100ml-1] | Body weight (Mus musculus [14]) | MST (L1210 [15]) [days] | MST (L1210 [18]) [days] | Kidney weight (Mus musculus [20]) | T/C (L1210 [21]) [%] | T/C (L1210 [22]) [%] | Blood urea nitrogen (Mus musculus [23]) [mg 100ml-1] | Kidney weight (Mus musculus [24]) | T/C (L1210 [25]) [%] | T/C (L1210 [26]) [%] | further results
3-aminotubercidin-dichloroplatinum (II) [listing 1 of 2 here] | – | – | – | – | – | – | – | – | – | – | – | – | – | – | – | – | – | – | – | IC50 (L1210 [1]; l1210): 4.9 µg/mL; pIC50 (L1210 [1]; l1210, read-out: IC50): 5.05
3-aminotubercidin-dichloroplatinum (II) [listing 2 of 2 here] | 750 | 22.8 | 112 | 39.4 | 10 | 10.5 | 11.5 | 38.4 | 26.3 | 40 | 9 | 11.5 | 686 | 131 | 144 | 24 | 587 | 125 | 144 | T/C (L1210 [5]): 156%; MST (L1210 [7]): 12.5 days; MST (L1210 [11]): 12 days; T/C (L1210 [16]): 150%; T/C (L1210 [17]): 156%; MST (L1210 [19]): 12.5 days
N=c1ccn([C@H]2C[C@H](O)[C@@H](CO)O2)c(=O)n1N | – | – | – | – | – | – | – | – | – | – | – | – | – | – | – | – | – | – | – | IC50 (L1210 [1]; Mus musculus, L1210, read-out: IC50): 2000 µg/mL and 7.18 mM
3-aminocytidine-dichloroplatinum (II) [listing 1 of 2 here] | – | – | – | – | – | – | – | – | – | – | – | – | – | – | – | – | – | – | – | IC50 (L1210 [1]; l1210): 64 µg/mL; pIC50 (L1210 [1]; l1210, read-out: IC50): 3.91
3-amino-2'-deoxycytidine hydrochloridecis-DDP | – | – | – | – | – | – | – | – | – | – | – | – | – | – | – | – | – | – | – | MST (L1210 [27]): Toxic; MST (L1210 [28]): Toxic
3-aminocytidine-dichloroplatinum (II) [listing 2 of 2 here] | 571 | 26.3 | 119 | 39.9 | 10 | 10 | 10.5 | 35.6 | 28.7 | 36.5 | 9.5 | 11 | 637 | 125 | 138 | 22 | 545 | 125 | 131 | MST (L1210 [11]): 11 days; T/C (L1210 [16]): 138%
3-amino-2'-deoxycytidine-dichloroplatinum (II) | 634 | 28 | 125 | 39.3 | 10.5 | 13 | 14.5 | 38.3 | 26 | 35.5 | 10 | 8.5 | 654 | 162 | 106 | 27.2 | 626 | 131 | 181 | MST (L1210 [29]): Toxic
